Laboratory results taken from ChEMBL document CHEMBL3588829, “Dehydro-β-proline Containing α4β1 Integrin Antagonists: Stereochemical Recognition in Ligand-Receptor Interplay” (ACS Med Chem Lett, 2015).

Tests used:
Integrin alpha-4/beta-1 [1] = target: T1, Integrin alpha-4/beta-1 (Homo sapiens, UniProt P05556+P13612); test: Inhibition of human alpha4beta1 integrin expressed in human Jurkat cells assessed as inhibition of cell adhesion to VCAM-1; type: cell-based
In short: (§1)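 Cell adhesion inhibition assay, run on Jurkat with VCAM-1, RPMI8866, K562 or SK-MEL-24 cells. Each experiment was run in quadruplicate and repeated at least three times.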

Integrin alpha-4/beta-7 = target: T2, Integrin alpha-4/beta-7 (Homo sapiens, UniProt P13612+P26010); test: Inhibition of human alpha4beta7 integrin expressed in human RPMI8866 cells assessed as inhibition of cell adhesion to MadCam1; type: cell-based; in short: as §1
T2 sequence (P13612 whole entry): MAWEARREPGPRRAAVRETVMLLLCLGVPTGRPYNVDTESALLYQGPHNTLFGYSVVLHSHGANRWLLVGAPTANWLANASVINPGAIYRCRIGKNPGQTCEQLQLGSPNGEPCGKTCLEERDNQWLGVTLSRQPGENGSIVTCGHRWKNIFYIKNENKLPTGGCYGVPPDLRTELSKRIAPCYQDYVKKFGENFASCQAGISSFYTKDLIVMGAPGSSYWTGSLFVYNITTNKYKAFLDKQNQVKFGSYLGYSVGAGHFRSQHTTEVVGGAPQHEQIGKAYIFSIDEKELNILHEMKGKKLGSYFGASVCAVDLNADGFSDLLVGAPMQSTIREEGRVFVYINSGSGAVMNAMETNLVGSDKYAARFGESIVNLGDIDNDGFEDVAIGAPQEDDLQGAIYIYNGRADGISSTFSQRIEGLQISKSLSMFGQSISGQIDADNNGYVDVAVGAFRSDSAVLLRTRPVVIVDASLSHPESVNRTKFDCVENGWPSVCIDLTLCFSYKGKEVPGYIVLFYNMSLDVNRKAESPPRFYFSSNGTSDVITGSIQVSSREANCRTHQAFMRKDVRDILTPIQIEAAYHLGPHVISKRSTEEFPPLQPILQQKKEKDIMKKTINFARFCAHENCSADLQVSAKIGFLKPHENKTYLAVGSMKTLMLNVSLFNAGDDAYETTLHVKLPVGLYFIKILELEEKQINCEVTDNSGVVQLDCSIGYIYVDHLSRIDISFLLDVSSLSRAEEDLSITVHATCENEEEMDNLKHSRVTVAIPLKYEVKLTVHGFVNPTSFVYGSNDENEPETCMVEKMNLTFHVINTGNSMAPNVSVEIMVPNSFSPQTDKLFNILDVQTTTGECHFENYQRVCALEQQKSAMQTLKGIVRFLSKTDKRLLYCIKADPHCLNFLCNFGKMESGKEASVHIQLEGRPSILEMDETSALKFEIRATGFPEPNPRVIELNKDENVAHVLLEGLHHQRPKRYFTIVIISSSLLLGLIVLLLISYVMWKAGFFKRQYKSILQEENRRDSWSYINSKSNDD
T2 sequence (P26010 whole entry): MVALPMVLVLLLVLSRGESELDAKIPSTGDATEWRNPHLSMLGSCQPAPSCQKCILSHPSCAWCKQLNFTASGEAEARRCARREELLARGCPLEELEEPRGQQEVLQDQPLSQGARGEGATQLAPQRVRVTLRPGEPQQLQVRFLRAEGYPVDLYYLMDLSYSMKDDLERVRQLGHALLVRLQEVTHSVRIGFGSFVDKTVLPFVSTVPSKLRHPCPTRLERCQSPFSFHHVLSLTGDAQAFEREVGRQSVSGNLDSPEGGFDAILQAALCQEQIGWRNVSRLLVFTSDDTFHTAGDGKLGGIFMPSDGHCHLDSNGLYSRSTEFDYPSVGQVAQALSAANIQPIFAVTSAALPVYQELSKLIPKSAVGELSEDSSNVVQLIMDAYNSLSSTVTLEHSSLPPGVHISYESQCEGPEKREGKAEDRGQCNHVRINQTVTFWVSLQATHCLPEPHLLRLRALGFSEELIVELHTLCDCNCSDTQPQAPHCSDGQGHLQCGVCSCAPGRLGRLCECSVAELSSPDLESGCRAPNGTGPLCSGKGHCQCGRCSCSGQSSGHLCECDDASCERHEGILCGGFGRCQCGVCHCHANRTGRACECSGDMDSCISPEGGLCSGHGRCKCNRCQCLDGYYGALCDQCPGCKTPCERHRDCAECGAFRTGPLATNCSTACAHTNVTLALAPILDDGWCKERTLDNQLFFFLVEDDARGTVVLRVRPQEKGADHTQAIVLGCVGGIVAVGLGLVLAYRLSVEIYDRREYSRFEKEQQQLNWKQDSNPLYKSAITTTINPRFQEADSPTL

Integrin alpha-5/beta-1 = Integrin alpha-5/beta-1 (Homo sapiens, UniProt P05556+P08648); test: Inhibition of human alpha5beta1 integrin expressed in human K-562 cells assessed as inhibition of cell adhesion to fibronectin; type: cell-based, K562; in short: as §1
Sequence of Integrin alpha-5/beta-1 (P05556 21-798 limits assumed): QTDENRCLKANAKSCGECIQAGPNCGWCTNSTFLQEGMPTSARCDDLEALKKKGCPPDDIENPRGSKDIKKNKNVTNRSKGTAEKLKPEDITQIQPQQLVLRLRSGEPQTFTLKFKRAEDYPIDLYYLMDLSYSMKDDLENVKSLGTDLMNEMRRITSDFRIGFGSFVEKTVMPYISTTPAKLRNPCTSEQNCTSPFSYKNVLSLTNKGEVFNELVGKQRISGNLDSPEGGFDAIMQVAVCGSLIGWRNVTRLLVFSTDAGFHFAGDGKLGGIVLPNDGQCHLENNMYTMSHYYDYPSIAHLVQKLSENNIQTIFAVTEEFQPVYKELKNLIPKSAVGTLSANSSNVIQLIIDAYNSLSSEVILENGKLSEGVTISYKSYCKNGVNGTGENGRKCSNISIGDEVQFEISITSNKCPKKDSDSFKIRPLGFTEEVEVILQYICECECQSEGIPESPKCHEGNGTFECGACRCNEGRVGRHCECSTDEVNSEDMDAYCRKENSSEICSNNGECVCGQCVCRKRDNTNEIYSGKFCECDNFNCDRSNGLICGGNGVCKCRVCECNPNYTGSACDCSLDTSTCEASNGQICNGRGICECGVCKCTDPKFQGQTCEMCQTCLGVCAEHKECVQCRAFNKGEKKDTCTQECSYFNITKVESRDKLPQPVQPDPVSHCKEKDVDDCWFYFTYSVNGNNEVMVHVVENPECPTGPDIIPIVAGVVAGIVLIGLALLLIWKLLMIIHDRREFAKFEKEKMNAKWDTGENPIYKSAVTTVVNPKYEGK
Sequence of Integrin alpha-5/beta-1 (P08648 42-894 limits assumed): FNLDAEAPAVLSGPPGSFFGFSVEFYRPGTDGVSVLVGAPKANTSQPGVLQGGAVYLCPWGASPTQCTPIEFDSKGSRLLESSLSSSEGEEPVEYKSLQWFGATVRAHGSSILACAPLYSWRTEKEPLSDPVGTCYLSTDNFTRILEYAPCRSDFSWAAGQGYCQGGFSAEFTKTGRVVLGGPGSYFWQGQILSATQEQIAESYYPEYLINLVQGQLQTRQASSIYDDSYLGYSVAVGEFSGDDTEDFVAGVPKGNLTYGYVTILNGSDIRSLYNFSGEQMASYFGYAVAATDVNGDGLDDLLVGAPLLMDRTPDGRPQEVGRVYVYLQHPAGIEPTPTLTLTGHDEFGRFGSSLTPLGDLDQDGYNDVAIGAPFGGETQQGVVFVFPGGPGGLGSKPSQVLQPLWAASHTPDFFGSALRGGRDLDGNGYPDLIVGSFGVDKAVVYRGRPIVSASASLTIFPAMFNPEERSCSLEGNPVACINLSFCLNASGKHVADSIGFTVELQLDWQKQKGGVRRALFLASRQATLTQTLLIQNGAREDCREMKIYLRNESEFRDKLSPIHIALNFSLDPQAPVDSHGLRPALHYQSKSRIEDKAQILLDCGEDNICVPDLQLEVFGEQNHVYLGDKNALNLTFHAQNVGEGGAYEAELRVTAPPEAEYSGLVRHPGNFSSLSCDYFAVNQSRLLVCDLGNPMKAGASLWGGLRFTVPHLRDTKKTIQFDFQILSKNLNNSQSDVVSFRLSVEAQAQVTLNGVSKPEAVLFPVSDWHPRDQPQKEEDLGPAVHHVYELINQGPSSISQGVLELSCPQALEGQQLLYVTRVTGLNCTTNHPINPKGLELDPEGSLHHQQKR
Sequence of Integrin alpha-5/beta-1 (P08648 895-1049 limits assumed): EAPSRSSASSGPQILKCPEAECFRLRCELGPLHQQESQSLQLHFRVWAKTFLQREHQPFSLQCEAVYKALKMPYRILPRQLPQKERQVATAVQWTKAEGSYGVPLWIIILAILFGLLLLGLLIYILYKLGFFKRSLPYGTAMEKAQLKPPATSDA

Integrin alpha-V/beta-3 = Integrin alpha-V/beta-3 (Homo sapiens, UniProt P05106+P06756); test: Inhibition of human alphaVbeta3 integrin expressed in human SK-MEL-24 cells assessed as inhibition of cell adhesion to fibronectin
Sequence of Integrin alpha-V/beta-3 (P05106 27-788 limits assumed): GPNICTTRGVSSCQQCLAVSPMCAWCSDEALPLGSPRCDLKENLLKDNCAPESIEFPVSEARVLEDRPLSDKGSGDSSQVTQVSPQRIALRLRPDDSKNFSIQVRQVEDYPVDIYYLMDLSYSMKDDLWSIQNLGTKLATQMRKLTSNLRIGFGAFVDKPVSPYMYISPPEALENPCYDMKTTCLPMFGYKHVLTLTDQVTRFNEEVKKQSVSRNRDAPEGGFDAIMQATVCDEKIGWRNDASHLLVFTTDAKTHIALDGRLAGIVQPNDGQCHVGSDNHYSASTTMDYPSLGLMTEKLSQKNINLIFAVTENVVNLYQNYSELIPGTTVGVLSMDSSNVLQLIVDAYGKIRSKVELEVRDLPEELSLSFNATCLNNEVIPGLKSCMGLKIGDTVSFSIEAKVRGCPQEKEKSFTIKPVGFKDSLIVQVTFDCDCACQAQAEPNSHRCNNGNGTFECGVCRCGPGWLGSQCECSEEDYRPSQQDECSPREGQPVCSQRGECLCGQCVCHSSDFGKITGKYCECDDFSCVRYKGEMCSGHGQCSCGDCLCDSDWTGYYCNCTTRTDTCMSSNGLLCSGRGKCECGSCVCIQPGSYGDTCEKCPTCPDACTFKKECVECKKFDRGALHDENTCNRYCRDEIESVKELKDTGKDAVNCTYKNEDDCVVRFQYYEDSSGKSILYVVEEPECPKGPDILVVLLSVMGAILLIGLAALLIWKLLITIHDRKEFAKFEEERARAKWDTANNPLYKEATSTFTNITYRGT
Sequence of Integrin alpha-V/beta-3 (P06756 31-889 limits assumed): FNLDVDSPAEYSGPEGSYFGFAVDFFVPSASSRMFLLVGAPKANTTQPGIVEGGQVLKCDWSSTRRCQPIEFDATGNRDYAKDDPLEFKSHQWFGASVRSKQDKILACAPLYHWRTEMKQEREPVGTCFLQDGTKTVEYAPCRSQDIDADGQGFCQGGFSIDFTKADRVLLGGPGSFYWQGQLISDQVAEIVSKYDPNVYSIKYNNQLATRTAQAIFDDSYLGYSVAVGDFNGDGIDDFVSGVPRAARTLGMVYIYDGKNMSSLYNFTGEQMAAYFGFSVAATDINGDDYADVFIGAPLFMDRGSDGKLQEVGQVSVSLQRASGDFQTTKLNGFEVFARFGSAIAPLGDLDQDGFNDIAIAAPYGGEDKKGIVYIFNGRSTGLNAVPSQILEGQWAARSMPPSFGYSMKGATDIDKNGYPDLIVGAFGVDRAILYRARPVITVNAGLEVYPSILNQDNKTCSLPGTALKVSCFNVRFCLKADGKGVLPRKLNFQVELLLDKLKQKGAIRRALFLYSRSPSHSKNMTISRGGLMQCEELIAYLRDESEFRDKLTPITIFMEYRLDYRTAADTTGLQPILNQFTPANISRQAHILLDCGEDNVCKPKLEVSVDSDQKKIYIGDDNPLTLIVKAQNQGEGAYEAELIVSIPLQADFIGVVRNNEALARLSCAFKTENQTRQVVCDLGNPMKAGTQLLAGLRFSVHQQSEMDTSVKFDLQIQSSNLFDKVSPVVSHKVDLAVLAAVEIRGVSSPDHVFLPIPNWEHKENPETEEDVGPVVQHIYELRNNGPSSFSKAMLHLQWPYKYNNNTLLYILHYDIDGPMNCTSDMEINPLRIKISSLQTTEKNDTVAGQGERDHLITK
Sequence of Integrin alpha-V/beta-3 (P06756 891-1048 limits assumed): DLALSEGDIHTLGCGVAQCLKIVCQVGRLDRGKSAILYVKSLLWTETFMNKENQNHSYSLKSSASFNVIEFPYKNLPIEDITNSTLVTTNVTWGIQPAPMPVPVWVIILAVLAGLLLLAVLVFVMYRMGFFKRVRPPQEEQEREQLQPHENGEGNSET

Integrin alpha-4/beta-1 [2] = target: T1, Integrin alpha-4/beta-1; test: Antagonist activity at human alpha4beta1integrin in human Jurkat cells assessed as reduction of VCAM-1-induced ERK1/2 phosphorylation after 60 mins by Western blot analysis; type: cell-based
In short: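 Jurkat cells were serum-starved for 16 h in RPMI-1640 with 1% FBS, then preincubated with compound in suspension for 60 min. They were then kept in suspension or plated on VCAM-1-coated wells, with poly-L-lysine as the nonspecific substrate. After 60 min the cells were lysed and Western blotted for pERK1/2 and total ERK1/2. Densitometry normalized pERK1/2 to tERK1/2 (mean ± SEM, n = 6). IC50 came from a separate concentration series.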

[3] = Inhibition of human […] integrin expressed in human Jurkat cells assessed as inhibition of cell adhesion to ICAM1; type: cell-based

T1 sequence (P05556 whole entry, one chain of several): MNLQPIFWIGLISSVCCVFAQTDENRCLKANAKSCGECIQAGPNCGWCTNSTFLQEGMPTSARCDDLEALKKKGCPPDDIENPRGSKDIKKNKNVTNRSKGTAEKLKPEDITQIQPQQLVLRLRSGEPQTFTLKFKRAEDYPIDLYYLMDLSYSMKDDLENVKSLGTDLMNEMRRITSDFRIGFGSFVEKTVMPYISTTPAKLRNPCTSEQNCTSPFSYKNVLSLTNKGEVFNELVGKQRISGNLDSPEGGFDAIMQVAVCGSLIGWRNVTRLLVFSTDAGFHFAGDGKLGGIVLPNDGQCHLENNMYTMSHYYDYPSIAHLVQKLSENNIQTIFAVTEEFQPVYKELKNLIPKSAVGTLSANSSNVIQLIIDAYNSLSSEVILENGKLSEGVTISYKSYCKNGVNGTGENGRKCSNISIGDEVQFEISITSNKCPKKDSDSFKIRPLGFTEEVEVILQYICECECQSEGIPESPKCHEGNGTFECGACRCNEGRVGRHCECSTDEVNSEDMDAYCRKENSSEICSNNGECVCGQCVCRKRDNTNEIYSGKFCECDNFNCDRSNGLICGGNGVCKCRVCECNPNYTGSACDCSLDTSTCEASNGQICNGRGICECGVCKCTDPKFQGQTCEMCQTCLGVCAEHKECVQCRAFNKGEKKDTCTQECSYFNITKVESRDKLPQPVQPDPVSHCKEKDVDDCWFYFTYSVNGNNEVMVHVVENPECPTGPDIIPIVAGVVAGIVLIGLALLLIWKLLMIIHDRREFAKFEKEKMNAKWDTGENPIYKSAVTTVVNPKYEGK

IC50 (Integrin alpha-4/beta-1 [1]) [nM] | IC50 (Integrin alpha-4/beta-7) [nM] | IC50 (Integrin alpha-5/beta-1) [nM] | IC50 (Integrin alpha-V/beta-3) [nM] | IC50 (Integrin alpha-4/beta-1 [2]) [nM] | IC50 [3] [nM] | Compound
62 | 343 | > 1000 | > 1000 | 131 | > 1000 | Cc1ccccc1NC(=O)Nc1ccc(CNC(=O)C2=CCN(C(=O)CC(=O)O)[C@@H]2C2CCCCC2)cc1
> 1000 |  |  |  |  |  | Cc1ccccc1NC(=O)Nc1ccc(CNC(=O)C2=CCN(C(=O)CC(=O)O)[C@H]2C2CCCCC2)cc1

The remaining lines, values behind:

Compound | IC50 (Integrin alpha-4/beta-1 [1]) [nM] | IC50 (Integrin alpha-4/beta-7) [nM] | IC50 (Integrin alpha-5/beta-1) [nM] | IC50 (Integrin alpha-V/beta-3) [nM] | IC50 (Integrin alpha-4/beta-1 [2]) [nM] | IC50 [3] [nM]
Cc1ccccc1NC(=O)N1CC=C(C(=O)NCc2ccc(NC(=O)CC(=O)O)cc2)[C@H]1C(C)C | 250 |  |  |  |  | 
Cc1ccccc1NC(=O)N1CC=C(C(=O)NCc2ccc(NC(=O)CC(=O)O)cc2)[C@@H]1C(C)C | 110 |  |  |  |  | 
Cc1ccccc1NC(=O)Nc1ccc(CNC(=O)C2=CCN(C(=O)CC(=O)O)[C@@H]2C(C)C)cc1 | 10 | 270 | > 1000 | > 1000 | 10 | > 1000
Cc1ccccc1NC(=O)Nc1ccc(CNC(=O)C2=CCN(C(=O)CC(=O)O)[C@H]2C(C)C)cc1 | > 1000 |  |  |  |  | 
